Source: PubChem
Rows were chosen to be rich in hits. Some 4% of all compounds tested hit in one or more screens of this group.
Measles CPE – compounds protecting cells from measles virus cytopathic effect, primary screen, measles RdRp inhibitor project, single point, MLSMR library, absorbance; Measles virus-infected cells, CPE protection; protection (pct of control), % at 4 µM; 140,000 compounds, 1.5% hits; AID 841, 2007; in the data active = protection mostly above about 24%, no sharp cut-off; inactive = mostly below about 26%
RAM network inh – inhibitors of the yeast RAM network, primary screen, dse1pr::URA3 reporter, 5-FOA selection. S. cerevisiae dse1pr::URA3 reporter, 5-FOA growth OD615, 2 d; analog-sensitive cbk1-as2 kinase mutant strain. inhibition, % at 50 µM. 190,000 compounds, 1.8% hits;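 active = inhibition above a set limit, 3 SD over mean compound inhibition, cut at about 8.4% in these data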;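 note: 0% = DMSO-only wells with no growth and 100% = 10 µM 1-NA-PP1 full growth; inhibition rescues growth on 5-FOA so higher OD means more RAM inhibition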
BB579 growth dn – growth inhibitors of yeast BB579 in restrictive medium, primary screen, yeast lifespan-shortening project, S. cerevisiae; OD615, 48 h; inhibition, % at 10 µM; 140,000 compounds, 0.51% hits; AID 804, 2007;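 active = inhibition above a set limit, 3 SD over the mean compound inhibition, cut at about 44% in these data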
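Test system: S. cerevisiae DeaD strain BB579 yeast; Medium: restrictive CSMM-D medium; Compound: one dose, 10 µM compound with 0.25% DMSO; Incubation: 4 h cell preincubation, 48 h compound exposure, 30 °C humidified; Signal: OD at 615 nm; Benchmarks: amphotericin B at 10 µg/mL as positive control.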
MDM2 E3 inh – MDM2-luciferase reporter signal enhancers, primary screen, MDM2 E3 ligase inhibitor project, cell-based, luminescence, 1536-well; signal enhancement, % at 5 µM; AID 1230, 2008; 210,000 compounds, 0.11% hits; cell-based MDM2 ubiquitination luciferase reporter, 2 h; 0 = plate control, 100 = twice control, blank-subtracted;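 active = signal enhancement of 30% or more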;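 note: luminescence tracks abundance of the self-degrading MDM2-luciferase fusion protein; higher signal means inhibition of MDM2 E3 ligase activity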
Target sequence (Q00987 whole entry, looked up, the tested form may be a part): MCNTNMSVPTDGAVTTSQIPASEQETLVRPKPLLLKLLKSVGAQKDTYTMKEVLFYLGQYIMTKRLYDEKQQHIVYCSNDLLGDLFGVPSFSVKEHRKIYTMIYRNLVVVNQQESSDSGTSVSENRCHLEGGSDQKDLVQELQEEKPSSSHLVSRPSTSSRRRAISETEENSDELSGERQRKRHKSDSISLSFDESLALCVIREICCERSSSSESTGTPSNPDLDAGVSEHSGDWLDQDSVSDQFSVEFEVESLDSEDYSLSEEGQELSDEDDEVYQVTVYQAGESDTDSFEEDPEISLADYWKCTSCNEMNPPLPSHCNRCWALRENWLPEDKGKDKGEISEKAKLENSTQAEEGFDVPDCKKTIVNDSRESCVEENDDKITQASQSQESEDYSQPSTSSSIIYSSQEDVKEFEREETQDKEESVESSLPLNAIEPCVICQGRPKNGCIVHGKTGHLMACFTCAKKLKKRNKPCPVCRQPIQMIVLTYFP
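Assay system: stable mammalian line carrying autodegrading MDM2–luciferase fusion reporter; Input: 2000 cells in each well; Compound dosing: single-point 5 µM; Schedule: 2 h compound exposure at 37 °C; Signal: SteadyLite luciferase luminescence after 15 min room-temperature reagent incubation; Evaluation: % luminescence enhancement versus blank-corrected plate control mean; Benchmarks: plate controls and plate blanks.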
Yeast life ext – compounds extending yeast replicative lifespan, primary screen, S. cerevisiae, OD615 | inhibition of the nicotinamide effect, % at 10 µM | 130,000 compounds, 0.68% hits | S. cerevisiae growth with nicotinamide; deaD strain in restrictive glucose medium;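 active = inhibition above a set limit, placed 3 SD over the median of all compounds, cut at about 26% in these data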;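 note: 0% = nicotinamide-treated wells and 100% = cells grown without nicotinamide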
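Measured by: optical density (absorbance) at 615 nm; System: modified budding yeast, DeaD strain; Medium: restrictive CSMM-D dextrose medium; Timing: 4 h preincubation then 48 h treatment at 30 °C.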
INS promoter inh – inhibitors of insulin promoter-driven GFP, primary screen, imaging, TRM-6 cells (human fetal islet line), eGFP reporter, cell count. 130,000 compounds, 0.9% hits. AID 1273, 2008. inhibition, % at 2 µM. reporter expression induced with tamoxifen;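 active = inhibition above the mean plus 3 SD, with well images judged a real hit on visual review, cut at about 60% in these data, passing the limit was not always enough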
RAM efflux-def – 5-FOA growth of efflux-deficient control yeast, dose response, counter-screen for RAM network inhibitor project, S. cerevisiae, OD615 | shares compounds with RAM network inh | S. cerevisiae efflux-deficient reporter strain, 5-FOA growth OD615, 2 days | max inhibition, % | 1,200 tested, under 10 active; call rule not given here;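 note: plate controls were vehicle for no effect and reference inhibitor for full effect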
Active calls of the source: *; . = not tested or not shown.

SMILES | Measles CPE | RAM network inh | BB579 growth dn | MDM2 E3 inh | Yeast life ext | INS promoter inh | RAM efflux-def
O=S1(=O)CCC(NC(=S)N2CCOCC2)C1 (stereo not drawn) | 23.8 | -0.6 | -38.4 | 7.0 | 13.1 | . | .
O=C(O)CNC(=O)CC1S/C(=N/N=C2\CSC(=O)N2)NC1=O (stereo not drawn) | . | 2.4 | . | -13.3 | . | -78.6 | .
Cc1ccc(C(=O)NC(C)c2ccc(F)cc2)cc1 (stereo not drawn) | 9.9 | -1.0 | 4.2 | -13.6 | -2.6 | . | .
O=C(/C=C/c1ccc(Cl)cc1Cl)NCCSCc1ccccc1 | 4.5 | 15.9* | -37.8 | 4.5 | -1.6 | 9.1 | 3.9
COc1ccc(CNc2oc(-c3cccc4ccccc34)nc2C#N)cc1 | 68.3* | 14.9* | -30.9 | -7.9 | -5.8 | 36.1 | 2.6
CC1(c2ccc(OC(F)F)cc2)NC(=O)N(/N=C/c2c(O)ccc3ccccc23)C1=O (stereo not drawn) | 11.3 | -0.8 | -28.6 | -5.5 | 13.8 | -15.4 | .
CCCCSc1nnc(-c2ccccc2NC(C)=O)c(=O)[nH]1 | . | 0.0 | . | -6.8 | . | . | .
O=C(N=Nc1c(O)n(C2OC(=O)c3ccccc32)c2ccccc12)c1ccc(O)cc1 (stereo not drawn) | 20.9 | 12.3* | -35.1 | -12.6 | -2.7 | -27.9 | 4.2
Cc1ccc(/C=C/C(=O)Nc2cc(S(N)(=O)=O)ccc2O)cc1 | . | 0.5 | . | -2.5 | . | . | .
O=C(COC(=O)c1ccccc1C(=O)c1ccccc1)Nc1ccc(SC(F)F)cc1 | 7.7 | 13.2* | -25.6 | 9.1 | 4.3 | 19.4 | 3.2
C=CCn1c(COc2ccc3c(c2)CCCC3)nnc1SCC(=O)Nc1cccc(SC)c1 | 9.8 | 15.4* | -17.1 | -14.3 | -8.6 | . | 4.1
CC(C)CCC(C)N=Cc1c(O)n(Cc2ccccc2)c(=O)c2ccccc12 (stereo not drawn) | 1.4 | 17.0* | -83.4 | 3.8 | 17.2 | 46.4 | 5.9
CCOC(=O)c1cccc(NC(=O)CSc2nnc(COc3ccccc3C)o2)c1 | 12.1 | 12.0* | 5.6 | -15.4 | -2.8 | . | 1.5
O=C(COC(=O)C1(c2ccccc2F)CCCC1)Nc1ncc(C(F)(F)F)cc1Cl | 3.9 | 12.2* | -16.9 | -0.1 | 3.0 | -7.1 | 0.7
CC1=C(C(=O)Nc2ccccc2)C(c2sccc2C)n2nnnc2N1 (stereo not drawn) | 2.8 | 2.1 | -39.5 | 0.6 | -8.6 | -14.3 | .
O=C(CSc1ccc(Cl)cc1Cl)N1CCC(c2nc3ccccc3s2)CC1 | 5.6 | 13.0* | -52.7 | -17.9 | -12.0 | -34.1 | 2.0
CCOC(=O)c1cnc(-c2ccccc2)nc1Oc1ccc(Cl)cc1 | 1.8 | 13.6* | -49.2 | -14.6 | 36.4 | -50.0 | 1.2
O=C(Nc1nc2ccccc2n1CCN1CCOCC1)c1cn(-c2ccccc2)nc1-c1ccccc1 | 24.2 | 18.3* | -61.0 | -19.1 | 173.3* | . | 2.5
N#Cc1nc(Cc2cccc3ccccc23)oc1NCc1ccc(F)cc1 | 8.0 | 14.9* | -23.3 | -7.5 | -18.9 | . | 3.5
CCOc1ccc2nc(SCCNS(=O)(=O)c3ccccc3)sc2c1 | 7.3 | 11.6* | -42.2 | 2.1 | 4.1 | 15.4 | 1.6
OCCC1CN(C2CCN(c3ccccc3)CC2)CCN1Cc1ccc(F)c(F)c1 (stereo not drawn) | . | 1.5 | . | -8.2 | . | . | .
CN(C)C(/C=C/Nc1ccc(Br)cc1)=C(C#N)C#N | . | 0.1 | . | -10.6 | . | . | .
Cc1ccc(SCCNC(=S)Nc2ccc(C)c(C)c2)cc1 | 2.7 | 12.6* | 13.6 | -12.0 | -6.5 | -2.8 | 2.8
Cc1cc(C)c(NC(N)=S)c(C)c1 | . | . | . | -3.5 | . | . | .
CCOc1cc(C2NN=C(c3ccccc3)S2)ccc1OCc1ccccc1Cl (stereo not drawn) | 4.9 | 12.6* | -59.9 | 0.2 | -25.5 | . | 4.0
